ChEMBL document CHEMBL1136943, “Nocathiacin analogs: Synthesis and antibacterial activity of novel water-soluble amides” (Bioorg Med Chem Lett, 2009)
Converted amounts (≈) assume the structure as drawn.

How the values were obtained:
Staphylococcus aureus [1] = assay: Antibacterial activity against Staphylococcus aureus MB2865 in liquid culture by turbidity method; assay type: functional
Procedure, shortened: (§1)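 MIC is the lowest concentration giving 100% inhibition of bacterial growth in liquid culture, read by turbidity.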

Streptococcus pneumoniae = assay: Antibacterial activity against Streptococcus pneumoniae CL2883 in liquid culture by turbidity method; assay type: functional; procedure, shortened: as §1
Enterococcus faecalis = assay: Antibacterial activity against Enterococcus faecalis C21560 in liquid culture by turbidity method; assay type: functional; procedure, shortened: as §1
Staphylococcus aureus [2] = assay: Antibacterial activity against Staphylococcus aureus infected in mouse model assessed as reduction of >= 2 log 10 cfu kidney burden; assay type: functional
Procedure, shortened: (§2)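 Systemic S. aureus infection mouse model (SATOA). Compounds were given iv; […]. Kidney bacterial burden (cfu) was compared with untreated control. ED99 is the dose giving a reduction of at least 2 log10 cfu in kidney burden.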

Staphylococcus aureus [3] = assay: Antibacterial activity against Staphylococcus aureus infected in mouse model assessed as reduction of kidney burden at 0.5 mg/kg, iv relative to control; assay type: functional; procedure, shortened: as §2
[4] = target: T1, Type-2 angiotensin II receptor (Homo sapiens, UniProt P50052); assay: Inhibition of AT2 receptor
T1 sequence (P50052 whole entry): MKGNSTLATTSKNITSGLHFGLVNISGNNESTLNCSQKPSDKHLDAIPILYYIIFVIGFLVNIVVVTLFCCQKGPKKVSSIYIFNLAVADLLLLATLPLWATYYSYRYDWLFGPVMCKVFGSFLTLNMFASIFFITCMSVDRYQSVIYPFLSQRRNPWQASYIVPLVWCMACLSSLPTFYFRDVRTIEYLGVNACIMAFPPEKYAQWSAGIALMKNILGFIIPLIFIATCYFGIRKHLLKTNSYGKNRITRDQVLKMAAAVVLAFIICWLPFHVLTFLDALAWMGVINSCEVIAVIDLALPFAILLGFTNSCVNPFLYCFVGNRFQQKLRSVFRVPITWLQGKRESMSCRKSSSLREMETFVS
Procedure, shortened: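 AT2 IC50 derived from four dose levels per compound, following a published protocol.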

Staphylococcus aureus [5] = assay: Antibacterial activity against Staphylococcus aureus infected in mouse model assessed as reduction of kidney burden iv relative to control

| MIC (Staphylococcus aureus [1]) | MIC (Streptococcus pneumoniae) | MIC (Enterococcus faecalis) | IC50 [4] | Structure (SMILES) | ED99 (Staphylococcus aureus [2]) | Activity (Staphylococcus aureus [3]) | Activity (Staphylococcus aureus [5]) |
| --- | --- | --- | --- | --- | --- | --- | --- |
| 0.015 µg/mL (≈ 9.94 nM) | 0.00095 µg/mL (≈ 0.63 nM) | 0.12 µg/mL (≈ 79.5 nM) | < 10 nM | CO/C(C)=C1/NC(=O)[C@H]([C@@H](C)O)NC(=O)c2csc(n2)-c2cc(O)c(-c3nc(C(=O)NCCCN4CCN(C)CC4)cs3)nc2-c2csc(n2)[C@@H]2COC(=O)c3c4c5c(cccc5n3O)COC(=O)[C@@H](O[C@H]3C[C@](C)(O)[C@H](N(C)C)[C@H](C)O3)[C@@H](OC4)[C@H](NC(=O)c3csc1n3)c1nc(cs1)C(=O)N2 | 0.13 mg/kg | 5.8 |  |
| 0.011 µg/mL (≈ 7.35 nM) | 0.007 µg/mL (≈ 4.68 nM) | 0.016 µg/mL (≈ 10.7 nM) | 260 nM | CO/C(C)=C1/NC(=O)[C@H]([C@@H](C)O)NC(=O)c2csc(n2)-c2cc(O)c(-c3nc(C(=O)NCCCN4CCOCC4)cs3)nc2-c2csc(n2)[C@@H]2COC(=O)c3c4c5c(cccc5n3O)COC(=O)[C@@H](O[C@H]3C[C@](C)(O)[C@H](N(C)C)[C@H](C)O3)[C@@H](OC4)[C@H](NC(=O)c3csc1n3)c1nc(cs1)C(=O)N2 | 0.24 mg/kg |  | 4.68 |
